According to ChEMBL document CHEMBL4665711, “Synthesis of (Z)-3-(arylamino)-1-(3-phenylimidazo[1,5-a]pyridin-1-yl)prop-2-en-1-ones as potential cytotoxic agents” (Bioorg Med Chem Lett, 2020):
Activity calls are given as the source filed them. No cut-off for these calls is given here.

Tests used:
HCT-116 [1] = test: Induction of mitochondrial membrane potential loss in human HCT-116 cells assessed as cells with hyperpolarized mitochondria by measuring decrease in J-aggregates red fluorescence intensity at 2.5 uM incubated for 48 hrs by JC1 staining based flow cytometry analysis (reference value: 86.42 %); assay type: functional; design: scale not given: the % may be the effect or the level left
HCT-116 [2] = test: Induction of apoptosis in human HCT-116 cells assessed as viable cells at 1 uM incubated for 48 hrs by annexin-V and propidium iodide staining based flow cytometry analysis (reference value: 96.29 %); assay type: functional; details: read-out: Activity
HCT-116 [3] = test: Induction of cell cycle arrest in human HCT-116 cells assessed as sub-G1 phase at 2.5 uM incubated for 48 hrs by propidium iodide based flow cytometry analysis (reference value: 2.1 %); assay type: functional
HCT-116 [4] = test: Induction of apoptosis in human HCT-116 cells assessed as membrane blebbing at 0.5 to 2.5 uM incubated for 24 hrs by acridine orange staining based microscopic analysis; assay type: functional, cell-based; details: dose microM 0.5-2.5, time 24.0 hrs
Outline: (§1)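 HCT-116 cells were incubated at 0.5, 1.0 and 2.5 µM for 24 h and stained with acridine orange. Green fluorescence (excitation 480-490 nm), chromatin distribution and blebbing were inspected microscopically at 200× against untreated controls.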

HCT-116 [5] = test: Induction of apoptosis in human HCT-116 cells assessed as irregular distribution of chromatin at 0.5 to 2.5 uM incubated for 24 hrs by acridine orange staining based microscopic analysis; assay type: functional, cell-based; details: dose microM 0.5-2.5, time 24.0 hrs; outline: as §1
HCT-116 [6] = test: Cytotoxicity against human HCT-116 cells assessed as induction of cell morphological changes at 0.5 to 2.5 uM incubated for 48 hrs by phase contrast microscopy; assay type: functional, cell-based; details: dose microM 0.5-2.5, time 48.0 hrs
HCT-116 [7] = test: Induction of apoptosis in human HCT-116 cells assessed as early apoptotic cells at 1 uM incubated for 48 hrs by annexin-V and propidium iodide staining based flow cytometry analysis (reference value: 1.87 %); assay type: functional
HCT-116 [8] = test: Cytotoxicity against human HCT-116 cells assessed as reduction in cell viability at 0.5 to 2.5 uM incubated for 48 hrs by phase contrast microscopy; assay type: functional, cell-based; details: dose microM 0.5-2.5, time 48.0 hrs
HCT-116 [9] = test: Induction of cell cycle arrest in human HCT-116 cells assessed as G2/M phase at 2.5 uM incubated for 48 hrs by propidium iodide based flow cytometry analysis (reference value: 15.3 %); assay type: functional
HCT-116 [10] = test: Induction of cell cycle arrest in human HCT-116 cells assessed as sub-G1 phase at 1 uM incubated for 48 hrs by propidium iodide based flow cytometry analysis (reference value: 2.1 %); assay type: functional
BT-474 = test: Cytotoxicity against human BT-474 cells assessed as reduction in cell viability incubated for 48 hrs by MTT assay; assay type: functional, cell-based; details: BT-474, 48 h
Outline: (§2)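 Cancer cell lines were exposed to drug for 48 h, and the 50% inhibitory concentration was determined. Values are averages of three individual experiments. A549, HCT-116, BT-474 and MDA-MB-231 are human lines; B16F10 is a murine melanoma line.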

HCT-116 [11] = test: Induction of cell cycle arrest in human HCT-116 cells assessed as G2/M phase at 0.5 uM incubated for 48 hrs by propidium iodide based flow cytometry analysis (reference value: 15.3 %); assay type: functional
HCT-116 [12] = test: Induction of mitochondrial membrane potential loss in human HCT-116 cells assessed as cells with hyperpolarized mitochondria by measuring decrease in J-aggregates red fluorescence intensity at 0.5 uM incubated for 48 hrs by JC1 staining based flow cytometry analysis (reference value: 86.42 %); assay type: functional; design: scale not given: the % may be the effect or the level left
HCT-116 [13] = test: Induction of apoptosis in human HCT-116 cells assessed as early apoptotic cells at 2.5 uM incubated for 48 hrs by annexin-V and propidium iodide staining based flow cytometry analysis (reference value: 1.87 %); assay type: functional
HCT-116 [14] = test: Induction of mitochondrial membrane potential loss in human HCT-116 cells assessed as cells with hyperpolarized mitochondria by measuring decrease in J-aggregates red fluorescence intensity at 1 uM incubated for 48 hrs by JC1 staining based flow cytometry analysis (reference value: 86.42 %); assay type: functional; design: scale not given: the % may be the effect or the level left
HCT-116 [15] = test: Induction of cell cycle arrest in human HCT-116 cells assessed as G2/M phase at 1 uM incubated for 48 hrs by propidium iodide based flow cytometry analysis (reference value: 15.3 %); assay type: functional
HCT-116 [16] = test: Induction of cell cycle arrest in human HCT-116 cells assessed as sub-G1 phase at 0.5 uM incubated for 48 hrs by propidium iodide based flow cytometry analysis (reference value: 2.1 %); assay type: functional
HCT-116 [17] = test: Induction of apoptosis in human HCT-116 cells assessed as viable cells at 2.5 uM incubated for 48 hrs by annexin-V and propidium iodide staining based flow cytometry analysis (reference value: 96.29 %); assay type: functional; details: read-out: Activity
HCT-116 [18] = test: Induction of cell cycle arrest in human HCT-116 cells assessed as G0/G1 phase at 1 uM incubated for 48 hrs by propidium iodide based flow cytometry analysis (reference value: 28.2 %); assay type: functional
HCT-116 [19] = test: Induction of apoptosis in human HCT-116 cells assessed as reduction in green fluorescence intensity at 0.5 to 2.5 uM incubated for 24 hrs by acridine orange staining based microscopic analysis; assay type: functional, cell-based; details: dose microM 0.5-2.5, time 24.0 hrs; outline: as §1
HCT-116 [20] = test: Induction of apoptosis in human HCT-116 cells assessed as late apoptotic cells at 0.5 uM incubated for 48 hrs by annexin-V and propidium iodide staining based flow cytometry analysis (reference value: 1.48 %); assay type: functional
HCT-116 [21] = test: Cytotoxicity against human HCT-116 cells assessed as reduction in cell viability incubated for 48 hrs by MTT assay; assay type: functional, cell-based; details: HCT-116, 48 h; outline: as §2
HCT-116 [22] = test: Induction of apoptosis in human HCT-116 cells assessed as late apoptotic cells at 1 uM incubated for 48 hrs by annexin-V and propidium iodide staining based flow cytometry analysis (reference value: 1.48 %); assay type: functional
HCT-116 [23] = test: Induction of apoptosis in human HCT-116 cells assessed as viable cells at 0.5 uM incubated for 48 hrs by annexin-V and propidium iodide staining based flow cytometry analysis (reference value: 96.29 %); assay type: functional; details: read-out: Activity
HCT-116 [24] = test: Induction of cell cycle arrest in human HCT-116 cells assessed as G0/G1 phase at 2.5 uM incubated for 48 hrs by propidium iodide based flow cytometry analysis (reference value: 28.2 %); assay type: functional
HCT-116 [25] = test: Induction of cell cycle arrest in human HCT-116 cells assessed as S phase at 1 uM incubated for 48 hrs by propidium iodide based flow cytometry analysis (reference value: 7.8 %); assay type: functional
A549 = test: Cytotoxicity against human A549 cells assessed as reduction in cell viability incubated for 48 hrs by MTT assay; assay type: functional, cell-based; details: A549, 48 h; outline: as §2
MDA-MB-231 = test: Cytotoxicity against human MDA-MB-231 cells assessed as reduction in cell viability incubated for 48 hrs by MTT assay; assay type: functional, cell-based; details: MDA-MB-231, 48 h; outline: as §2
HCT-116 [26] = test: Induction of cell cycle arrest in human HCT-116 cells assessed as G0/G1 phase at 0.5 uM incubated for 48 hrs by propidium iodide based flow cytometry analysis (reference value: 28.2 %); assay type: functional
HCT-116 [27] = test: Induction of mitochondrial membrane potential loss in human HCT-116 cells assessed as cells with depolarized mitochondria by measuring increase in J-monomer green fluorescence intensity at 0.5 uM incubated for 48 hrs by JC1 staining based flow cytometry analysis (reference value: 12.53 %); assay type: functional
HCT-116 [28] = test: Induction of apoptosis in human HCT-116 cells assessed as late apoptotic cells at 2.5 uM incubated for 48 hrs by annexin-V and propidium iodide staining based flow cytometry analysis (reference value: 1.48 %); assay type: functional

`O=C(/C=C\Nc1ccc(Cl)cc1)c1nc(-c2ccc(F)cc2)n2ccccc12` gave an Activity (HCT-116 [1]) of 76.3%, a viability at 1 µM (HCT-116 [2]) of 85.8% and an Activity (HCT-116 [3]) of 1.6%. The Activity (HCT-116 [4]) was “Active”, the Activity (HCT-116 [5]) was “Active” and the Activity (HCT-116 [6]) was “Active”. For the same molecule, the Activity (HCT-116 [7]) was 3.78%, the Activity (HCT-116 [8]) was “Active” and the Activity (HCT-116 [9]) was 15.6%. The Activity (HCT-116 [10]) was 1.9%, the IC50 (BT-474) was 7.03 µM and the Activity (HCT-116 [11]) was 15%. It also gave an Activity (HCT-116 [12]) of 85.48%, an Activity (HCT-116 [13]) of 2.29% and an Activity (HCT-116 [14]) of 78.07%. It also gave an Activity (HCT-116 [15]) of 16.4%, an Activity (HCT-116 [16]) of 1.2% and a viability at 2.5 µM (HCT-116 [17]) of 77.4%. For the same molecule, the Activity (HCT-116 [18]) was 38.7%, the Activity (HCT-116 [19]) was “Active” and the Activity (HCT-116 [20]) was 5.7%. It also gave an IC50 (HCT-116 [21]) of 1.21 µM, an Activity (HCT-116 [22]) of 6.94% and a viability at 0.5 µM (HCT-116 [23]) of 87.5%. The Activity (HCT-116 [24]) was 41.9%, the Activity (HCT-116 [25]) was 9.7% and the IC50 (A549) was 5.09 µM. It also gave an IC50 (MDA-MB-231) of 4.25 µM, an Activity (HCT-116 [26]) of 31.5% and an Activity (HCT-116 [27]) of 13.5%. It also gave an Activity (HCT-116 [28]) of 6.97%.
